The values that follow come from ChEMBL document CHEMBL2046406 (J Med Chem, 2012).

Structures are written as SMILES. Active and inactive are the calls of the source. No cut-off for these calls is given here.

The species named for assay [1] is Homo sapiens. The assay is described as follows: Selectivity index, ratio of inhibition of human mu opioid receptor to inhibition of human kappa opioid receptor.
Assay [2] is filed under the species Homo sapiens. The assay is described as follows: Selectivity index, ratio of inhibition of human delta opioid receptor to inhibition of human kappa opioid receptor.
Assay [3] deals with T1, Mu-type opioid receptor (Homo sapiens, UniProt P35372). The assay is described as follows: Agonist activity at human mu opioid receptor expressed in CHO cells assessed as stimulation of […]GTPgammaS binding after 60 mins by scintillation counting. It is filed as functional, cell-based. A general note: GTPγS is a poorly hydrolysed GTP analogue; its binding reports G protein activation.

The target in assay [4] is T1, Mu-type opioid receptor. The assay is described as follows: biochemical. The format is cell-based, CHO.
Assay [5] addresses T2, Kappa-type opioid receptor (Homo sapiens, UniProt P41145). The assay can be described thus: biochemical. It is filed as cell-based, CHO.
Assay [6] concerns the target T2, Kappa-type opioid receptor. The assay is described as follows: Antagonist activity at human kappa opioid receptor expressed in CHO cells assessed as inhibition of U50488-induced […]GTPgammaS binding after 60 mins by scintillation counting. It is filed as functional, cell-based. The method in brief: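 κ antagonism: hKOR-CHO membranes incubated with compound plus 100 nM U50,488.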

In assay [7] the target is T1, Mu-type opioid receptor. The assay can be described thus: Antagonist activity at human mu opioid receptor expressed in CHO cells assessed as inhibition of DAMGO-induced […]GTPgammaS binding after 60 mins by scintillation counting. It is filed as functional, cell-based.
Assay [8] addresses T2, Kappa-type opioid receptor. The assay is described as follows: Agonist activity at human kappa opioid receptor expressed in CHO cells assessed as stimulation of […]GTPgammaS binding after 60 mins by scintillation counting. The format is functional, cell-based.
Assay [9] concerns the target T1, Mu-type opioid receptor. The assay is described as follows: Antagonist activity at human mu opioid receptor expressed in CHO cells assessed as inhibition of DAMGO-induced […]GTPgammaS binding after 60 mins by scintillation counting relative to control. It is filed as functional, cell-based.
Assay [10] is filed under the species Homo sapiens. The assay can be described thus: Selectivity index, ratio of inhibition of human delta opioid receptor to inhibition of human mu opioid receptor.
Assay [11] concerns the target T3, Delta-type opioid receptor (Homo sapiens, UniProt P41143). The assay is described as follows: Displacement of [3H]-naltrindole from human delta opioid receptor expressed in CHO cells after 3 hrs by scintillation counting. The format is cell-based. The method in brief: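 CHO membranes expressing human KOR or DOR incubated with radioligand and 12 compound concentrations in 1 mL 50 mM Tris-HCl, pH 7.5, at 25 °C. […] Nonspecific binding with 10 μM naloxone. Three experiments in triplicate.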
Background: Loss of bound radioactivity is the signal in a displacement assay; it reports binding, not function.

The species named for assay [12] is Homo sapiens. The assay is described as follows: Selectivity index, ratio of inhibition of human kappa opioid receptor to inhibition of human mu opioid receptor.
For assay [13], the target named is T2, Kappa-type opioid receptor. The assay can be described thus: Agonist activity at human kappa opioid receptor expressed in CHO cells assessed as stimulation of […]GTPgammaS binding after 60 mins by scintillation counting relative to control. It is filed as functional, cell-based. The method in brief: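 Membranes from CHO cells stably expressing human KOR (15 μg protein per tube) or MOR (7.5 μg protein per tube). Nonspecific binding with 10 μM GTPγS. Filtration, then scintillation counting. Triplicate, at least three experiments.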

Assay [14] deals with T1, Mu-type opioid receptor. The assay is described as follows: Agonist activity at human mu opioid receptor expressed in CHO cells assessed as stimulation of […]GTPgammaS binding after 60 mins by scintillation counting relative to control. The format is functional, cell-based.
Assay [15] has as its target T3, Delta-type opioid receptor. The assay is described as follows: Displacement of [3H]-naltrindole from human delta opioid receptor expressed in CHO cells at 10 uM after 3 hrs by scintillation counting. The format is cell-based.
Assay [16] addresses T2, Kappa-type opioid receptor. The assay can be described thus: Displacement of [3H]-U69,593 from human kappa opioid receptor expressed in CHO cells at 10 uM after 60 mins by scintillation counting. It is filed as cell-based.
A short description of assay [17]: Displacement of [3H]-naltrindole from human delta opioid receptor expressed in CHO cells after 3 hrs by scintillation counting.

The EC50 is the concentration needed to bring the measured effect to its halfway point. Usually Ki stands for the dissociation constant of the complex between target and ligand, obtained from inhibition or displacement. As usually defined, the IC50 is the point on the concentration scale where inhibition reaches its midpoint. What is called Emax is the maximal effect, on the per cent scale that the assay sets. One may read the inhibition as the drop in the measured response relative to a control, in per cent. A low value points to a weak effect.

T3 sequence (P41143 whole entry): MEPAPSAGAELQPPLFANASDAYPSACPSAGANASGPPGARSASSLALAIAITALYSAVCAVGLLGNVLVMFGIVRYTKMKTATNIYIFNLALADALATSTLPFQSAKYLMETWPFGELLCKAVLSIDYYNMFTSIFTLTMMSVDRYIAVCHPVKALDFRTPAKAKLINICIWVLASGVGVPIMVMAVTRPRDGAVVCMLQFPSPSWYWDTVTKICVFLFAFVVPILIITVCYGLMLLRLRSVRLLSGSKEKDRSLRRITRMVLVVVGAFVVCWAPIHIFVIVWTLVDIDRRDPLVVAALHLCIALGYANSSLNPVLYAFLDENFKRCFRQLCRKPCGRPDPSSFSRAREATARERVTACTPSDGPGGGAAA
T2 sequence (P41145 whole entry): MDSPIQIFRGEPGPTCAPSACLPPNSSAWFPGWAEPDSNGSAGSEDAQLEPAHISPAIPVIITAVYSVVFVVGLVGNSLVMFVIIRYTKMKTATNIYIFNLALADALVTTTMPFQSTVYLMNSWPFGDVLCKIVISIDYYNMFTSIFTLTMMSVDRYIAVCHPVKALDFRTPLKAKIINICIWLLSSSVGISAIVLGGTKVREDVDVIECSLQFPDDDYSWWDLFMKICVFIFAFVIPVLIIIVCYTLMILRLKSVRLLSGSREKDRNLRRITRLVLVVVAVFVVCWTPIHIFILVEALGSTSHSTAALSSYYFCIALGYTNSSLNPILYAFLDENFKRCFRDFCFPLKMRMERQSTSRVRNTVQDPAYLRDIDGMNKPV
T1 sequence (P35372 whole entry): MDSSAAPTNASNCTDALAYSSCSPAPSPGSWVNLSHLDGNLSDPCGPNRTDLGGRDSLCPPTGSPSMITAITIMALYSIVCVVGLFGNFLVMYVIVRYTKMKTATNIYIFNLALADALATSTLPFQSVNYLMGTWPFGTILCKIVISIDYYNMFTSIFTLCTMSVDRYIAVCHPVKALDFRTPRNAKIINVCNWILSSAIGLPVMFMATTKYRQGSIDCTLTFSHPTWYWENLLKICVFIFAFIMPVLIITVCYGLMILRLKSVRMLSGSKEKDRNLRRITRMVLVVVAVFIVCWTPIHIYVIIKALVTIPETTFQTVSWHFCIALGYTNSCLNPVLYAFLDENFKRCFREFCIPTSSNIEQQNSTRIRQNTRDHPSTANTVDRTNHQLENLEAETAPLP

For `Nc1ccc2c(c1)[C@@]13CCCC[C@H]1[C@@H](C2)N(CC1CC1)CC3`, the Selectivity ratio in the assay listed under Homo sapiens [1] came to 7; in the assay listed under Homo sapiens [2], 830.

As for `Oc1ccc(CNc2ccc3c(c2)[C@@]24CCCC[C@H]2[C@@H](C3)N(CC2CCC2)CC4)cc1`, the EC50 came out at 3.6 nM at Mu-type opioid receptor [3] and 38 nM in assay [8]. The Ki on Mu-type opioid receptor [4] came out at 0.35 nM; in assay [5], 2.3 nM; in [11], 120 nM. In addition, in assay [6], the result was inactive. Also, on Mu-type opioid receptor [7] (read-out: IC50), the IC50 was 75 nM. Besides, the Imax on Mu-type opioid receptor [9] came out at 56%. For the same compound, the Selectivity ratio in the assay listed under Homo sapiens [10] is 7; in the assay filed under Homo sapiens [12] it was 340. Also, the Emax in [13] is 130%; at Mu-type opioid receptor [14] it was 38%.

Turning to `CN1CC[C@]23c4c5ccc(NCc6ccc(O)cc6)c4O[C@H]2[C@@H](O)C=C[C@H]3[C@H]1C5`, the values for the inhibition constant Ki (at Mu-type opioid receptor [4]; in assay [5]) were 44 nM and 560 nM, respectively. For the same compound, the Selectivity ratio in the assay listed under Homo sapiens [10] amounted to 13; in the assay listed under Homo sapiens [12] it was 230. The inhibition in assay [15] came out at 19%.

In the case of `CN1CC[C@]23c4c5ccc(NCc6ccccc6O)c4O[C@H]2[C@@H](O)C=C[C@H]3[C@H]1C5`, in assay [5], the affinity corresponds to a Ki of 370 nM. This compound came in with an inhibition in assay [15] of 27%.

As for `O=[N+]([O-])c1cccc(CNc2ccc3c(c2)[C@@]24CCCC[C@H]2[C@@H](C3)N(CC2CCC2)CC4)c1`, the concentration for a half-maximal effect (EC50) was 1.1 nM on Mu-type opioid receptor [3] and 0.79 nM in assay [8]. Also, the inhibition constant Ki amounted to 0.43 nM at Mu-type opioid receptor [4], 1.1 nM in [5] and 150 nM in assay [11]. Also, the outcome in assay [6] was inactive. Also, the concentration for half-maximal inhibition (IC50) at Mu-type opioid receptor [7] (read-out: IC50) worked out at 6.8 nM. On Mu-type opioid receptor [9], the Imax is 49%. Moreover, the Selectivity ratio stood at 3 in the assay listed under Homo sapiens [10] and 350 in the assay filed under Homo sapiens [12]. Moreover, the values for the maximum response (Emax) (in [13]; on Mu-type opioid receptor [14]) were 140% and 70%, respectively.

Take `Oc1ccccc1CNc1ccc2c(c1)[C@@]13CCCC[C@H]1[C@@H](C2)N(CC1CC1)CC3`: the concentration giving a half-maximal response (EC50) was 8.8 nM on Mu-type opioid receptor [3] and 2.3 nM in assay [8]. In addition, the values for the Selectivity ratio in the assay filed under Homo sapiens [1] and in the assay filed under Homo sapiens [2] were 10 and 150, respectively. In addition, the inhibition constant Ki at Mu-type opioid receptor [4] came out at 1.9 nM; in assay [5] it was 0.26 nM; in assay [11], 30 nM. Moreover, the outcome in [6] was inactive. The half-maximal inhibitory concentration (IC50) on Mu-type opioid receptor [7] (read-out: IC50) is 160 nM. Further, on Mu-type opioid receptor [9], the Imax turned out to be 47%. Moreover, the results for the maximal effect (Emax) (in [13]; on Mu-type opioid receptor [14]) were 110% and 44%, respectively.

Take `COc1ccc2c3c1O[C@H]1C(=O)CC[C@H]4[C@@H](C2)N(C)CC[C@]314`: the inhibition in assay [15] is 37%.

Take `COc1cccc(CNc2ccc3c4c2O[C@H]2[C@@H](O)C=C[C@H]5[C@@H](C3)N(C)CC[C@@]452)c1`: the affinity in assay [5] corresponds to a Ki of 500 nM. This compound yielded an inhibition in assay [15] of 33%.

In the case of `COc1cccc(CNc2ccc3c(c2)[C@@]24CCCC[C@H]2[C@@H](C3)N(CC2CCC2)CC4)c1`, the concentration for a half-maximal effect (EC50) on Mu-type opioid receptor [3] was 3.8 nM; in assay [8] it was 39 nM. Also, the inhibition constant (Ki) on Mu-type opioid receptor [4] was 0.69 nM; in assay [5], 3.5 nM; in assay [11] it was 150 nM. In addition, in assay [6], the outcome was inactive. The IC50 at Mu-type opioid receptor [7] (read-out: IC50) worked out at 80 nM. The Imax on Mu-type opioid receptor [9] turned out to be 66%. In addition, the Selectivity ratio in the assay filed under Homo sapiens [10] was found to be 5; in the assay filed under Homo sapiens [12] it was 220. Further, the Emax in assay [13] is 120%; on Mu-type opioid receptor [14], 39%.

Turning to `Oc1ccccc1CNc1ccc2c(c1)[C@@]13CCCC[C@H]1[C@@H](C2)N(CC1CCC1)CC3`, the EC50 was 38 nM at Mu-type opioid receptor [3] and 47 nM in [8]. Further, the Ki at Mu-type opioid receptor [4] turned out to be 1.7 nM; in [5] it was 1.7 nM; in assay [11], 110 nM. Further, the outcome in [6] was inactive. The IC50 on Mu-type opioid receptor [7] (read-out: IC50) was 810 nM. The Imax at Mu-type opioid receptor [9] is 32%. Also, the Selectivity ratio in the assay filed under Homo sapiens [12] and in the assay listed under Homo sapiens [2] was 65 in each case. Further, the maximal effect (Emax) in [13] amounted to 130%; at Mu-type opioid receptor [14], 49%.

On to `CN1CC[C@]23c4c5ccc(NCc6cccc(O)c6)c4O[C@H]2[C@@H](O)C=C[C@H]3[C@H]1C5`, for which the EC50 on Mu-type opioid receptor [3] turned out to be 550 nM. Moreover, the Ki on Mu-type opioid receptor [4] is 7 nM; in assay [5], 910 nM. Besides, the IC50 result at Mu-type opioid receptor [7] (cho) is reported as “Not Active”. Further, the inhibition in assay [15] turned out to be 31%.

On to `Oc1cccc(CNc2ccc3c(c2)C[C@@H]2[C@@H]4CCCC[C@]34CCN2CC2CC2)c1`, for which the values for the Selectivity ratio in the assay listed under Homo sapiens [1] and in the assay filed under Homo sapiens [2] were 150 and over 10000, respectively. Also, the Ki at Mu-type opioid receptor [4] was 150 nM; in assay [5], 0.99 nM. Moreover, the outcome in [6] was inactive. Besides, the EC50 in assay [8] was determined as 27 nM. Moreover, the maximum response (Emax) in assay [13] turned out to be 160%. The inhibition in assay [15] is 46%.

Turning to `COc1ccc(CNc2ccc3c(c2)[C@@]24CCCC[C@H]2[C@@H](C3)N(CC2CCC2)CC4)cc1`, the values for the EC50 (on Mu-type opioid receptor [3]; in assay [8]) were 7.8 nM and 50 nM, respectively. In addition, the inhibition constant Ki was found to be 0.86 nM at Mu-type opioid receptor [4], 4.5 nM in assay [5] and 260 nM in assay [11]. For the same compound, in [6], the result was inactive. In addition, the half-maximal inhibitory concentration (IC50) at Mu-type opioid receptor [7] (read-out: IC50) worked out at 150 nM. On Mu-type opioid receptor [9], the Imax is 55%. Also, the Selectivity ratio in the assay listed under Homo sapiens [10] was 5; in the assay listed under Homo sapiens [12], 300. Moreover, the Emax in [13] amounted to 120%; on Mu-type opioid receptor [14], 34%.

With `Nc1ccc2c(c1)[C@@]13CCCC[C@H]1[C@@H](C2)N(CC1CCC1)CC3`, the results for the Selectivity ratio in the assay filed under Homo sapiens [1] and in the assay filed under Homo sapiens [2] were 2 and 100, respectively.

For `COc1ccc(CNc2ccc3c4c2O[C@H]2[C@@H](O)C=C[C@H]5[C@@H](C3)N(C)CC[C@@]452)cc1`, the inhibitory constant (Ki) on Mu-type opioid receptor [4] came out at 60 nM. In addition, the Selectivity ratio in the assay filed under Homo sapiens [10] and in the assay listed under Homo sapiens [12] was over 160 each time. Besides, the inhibition worked out at 54% in assay [16] and 12% in assay [15].

Regarding `CN1CC[C@]23CCCC[C@H]2[C@H]1Cc1ccc(N)cc13`, the Ki came to 7.9 nM on Mu-type opioid receptor [4], 110 nM in [5] and 1500 nM in assay [17]. Moreover, the Selectivity ratio in the assay listed under Homo sapiens [10] is 14; in the assay listed under Homo sapiens [12], 190.

Consider `COc1ccccc1CNc1ccc2c3c1O[C@H]1[C@@H](O)C=C[C@H]4[C@@H](C2)N(C)CC[C@@]341`, for which the inhibition constant (Ki) in [5] stood at 220 nM. For the same compound, the concentration for half-maximal inhibition (IC50) entry at Mu-type opioid receptor [7] (cho) was “Not Active”. On Mu-type opioid receptor [9], the Imax entry is “inactive”. The same compound yielded an inhibition in [15] of 22%.
